Assay results: article PMC11807182 (Scientific Reports, 2025)

Key:
S. mansoni adult worms = settings: read-out: EC50 for S. mansoni adult worms; cited from earlier work
Caenorhabditis elegans = test: Lethal toxicity assay in C. elegans; format: in vivo; settings: L4-stage larvae, Bristol N2 strain, 24 h, 21 °C
In short: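 C. elegans Bristol N2 was grown on NGM plates seeded with E. coli OP50. Synchronized L4 larvae, 60/well in M9 medium, were exposed to test compound starting at 1,000 µM, with ivermectin reference and 1% DMSO negative control. Viability was scored by movement after 24 h at 21 °C. Triplicate; LD50 from sigmoidal dose-response curves.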

[1] = system: Angiostrongylus cantonensis L1 larvae; test: In vitro assay with A. cantonensis L1 larvae; format: cell-based; settings: for activity against A. cantonensis: L1 larvae, concentrations starting from 50 µM, 24 h
In short: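 A. cantonensis (NPDN-AC strain, cycled through B. glabrata and Wistar rats) L1 larvae were recovered from rat feces by the Rugai technique and washed in RPMI 1640 with antibiotics. About 100 larvae/well were exposed to test compound starting at 50 µM at 21 °C, with drug-free medium, metal salt and 1% DMSO controls. Viability was checked microscopically at 0 and 24 h; efficacy meant ≥60% larvae immobile.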

[2] = system: Schistosoma mansoni adult worms; test: In vitro assay with adult S. mansoni; format: cell-based; settings: concentrations starting from 50 µM, up to 72 h
In short: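 S. mansoni (Belo Horizonte strain) adults were perfused from the hepatic portal vein of Swiss mice 49 days post-infection. One worm pair/well in RPMI 1640 with 10% FBS, penicillin and streptomycin; test compound starting at 50 µM, with praziquantel, metal salts and 1% DMSO controls; 37 °C, 5% CO₂, up to 72 h. Viability by inverted microscope at 0, 24, 48 and 72 h; death meant no movement ≥1 min after gentle stimulation. Triplicate; EC50 by sigmoidal fit.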

## 2-oxopopulifolic acid methyl ester
S. mansoni adult worms
  EC50: 50 µM

## CC1=CC(=O)CC2[C@]1(C)CC[C@@H](C)[C@]2(C)CCC(C)CC(=O)O (some centres unmarked) [2-oxopopulifolic acid]
S. mansoni adult worms
  EC50: 50 µM

## O=C1C(=O)c2cccnc2-c2ncccc21.O=C1C(=O)c2cccnc2-c2ncccc21.[Ag+].[O-][Cl+3]([O-])([O-])[O-] [Ag-phendione, [Ag(phendione)2](ClO4)]
Caenorhabditis elegans
  C. elegans LD50: 167 µM

## O=[N+]([O-])[O-].[Ag+] [AgNO₃]
[1]
  activity against A. cantonensis: no activity
[2]
  antischistosomal activity: no antischistosomal activity

## O.O.O.O.O.O.O.O.O=C1C(=O)c2cccnc2-c2ncccc21.O=C1C(=O)c2cccnc2-c2ncccc21.O=C1C(=O)c2cccnc2-c2ncccc21.[Cu+2].[O-][Cl+3]([O-])([O-])[O-].[O-][Cl+3]([O-])([O-])[O-] [Cu-phendione, [Cu(phendione)3](ClO4)2·8H2O]
Caenorhabditis elegans
  C. elegans LD50: 280 µM

## O.O.O.O.O.O=S(=O)([O-])[O-].[Cu+2] [CuSO₄·5 H₂O]
[1]
  activity against A. cantonensis: no activity
[2]
  antischistosomal activity: no antischistosomal activity

## O=C1C(=O)c2cccnc2-c2ncccc21 [Phendione, 1,10-phenanthroline-5,6-dione]
[1]; A. cantonensis L1 larvae
  larval motility compared to the control group: significantly reduced
Caenorhabditis elegans
  C. elegans LD50: 719 µM

## Cc1ccc(C(C)C)cc1O [carvacrol]
S. mansoni adult worms
  EC50: 56.8 µM

## CC(=O)Oc1cc(C(C)C)ccc1C [carvacryl acetate]
S. mansoni adult worms
  EC50: 42.2 µM

## C=C1C(=O)O[C@@H]2/C=C(\CO)CC/C=C(\C)C[C@H](OC(=O)C(=C)[C@@H](O)CO)[C@@H]12 [cnicin]
S. mansoni adult worms
  EC50: 50 µM

## O=c1c(O)c(-c2ccc(O)cc2)oc2cc(O)cc(O)c12 [kaempferol]
S. mansoni adult worms
  EC50: 81.8 µM

## C/C=C/c1cc(OC)c2c(c1)[C@H](C)[C@@H](c1ccc(O)c(OC)c1)O2 [licarin A]
S. mansoni adult worms
  EC50: 30 µM

## C=CC(C)(C)c1cc(/C=C/C(=O)c2ccc(O)cc2)c(OC)cc1O [licochalcone A]
S. mansoni adult worms
  EC50: 50 µM

## Ivermectin
Caenorhabditis elegans
  C. elegans LD50: 4.1 µM
